Reference: the RNAGym collection of RNA variant scans (doi:10.1126/science.aae0568)
Variants at the floor of the assay were thinned out.

B1: tRNA (parent)
chain: GUUCCGUUGGCGUAAUGGUAACGCGUCUCCCUCCUAAGGAGAAGACUGCGGGUUCGAGUCCCGUACGGAACG

Variants of: B1
Assay: yeast fitness relative to wild type (ratio to wild type); higher = fitter; tRNA-Arg(CCU), competitive growth, 37 C, YPD
Procedure, shortened: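 Start and end populations of a pooled competition were compared by 100-nucleotide paired-end sequencing of gene amplicons. The Saccharomyces cerevisiae strains carried tRNA-Arg(CCU) gene variants at the native genomic locus, synthesised with a 3% per-site mutation rate at 69 sites, and competed in YPD at 37°C for 24 hours in six parallel replicates. Darwinian fitness relative to wild type was based on the change in genotype frequencies. Genotypes required ≥ 100 starting reads, and estimates < 0.5 were set to 0.5.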

Point of comparison: C22A A70G, yeast fitness 0.948. Against it:
- A21G G25A G39C C62U — lower, ≤ 0.5
- A21U A57U — lower, 0.61
- C22A G50C — lower, 0.627
- A21U C22A C29G C55A U59C — lower, 0.647
- C22A U28G G67U — lower, ≤ 0.5
- A21U A45G C49A — lower, ≤ 0.5
- C22A C29A U54G — lower, ≤ 0.5
- A21U U26A — lower, 0.722
- C22A C30U A42C A57U G67A A70U — lower, ≤ 0.5
- C22A — higher, 1
- A21U C22U C66U A69U — lower, ≤ 0.5
- C22A C61G — lower, 0.594
- A21U C22G C55A G56C G67C — lower, ≤ 0.5
- A21U C62G — lower, 0.586
- A21U A37G G50C G56C — lower, ≤ 0.5
- A21U C30G G48A — lower, ≤ 0.5
- A21U U32G G48C G68C — lower, ≤ 0.5
- C22A G48A — lower, 0.826
- A21U G56C G63A U64C G67C A69U — lower, ≤ 0.5
- C22A A45C U47C U54G — lower, ≤ 0.5
- A21U C46U C55A G56C — lower, ≤ 0.5
- A21U A70C — lower, 0.701
- C22A C60A C61G — lower, 0.565
- A21U C55A A65C — lower, ≤ 0.5
- C22A G23C A36C C60G A65C — lower, ≤ 0.5
- A21G G25A A42C — lower, 0.707
- A21U U32G G51C C61U — lower, 0.541
- A21U A45U G51A C55G A65C — lower, ≤ 0.5
- C22A C29U C66U — lower, ≤ 0.5
- A21G G58C U59C G63A — lower, 0.701
- C22A C31U A43U — lower, 0.623
- A21U C27U G44A — lower, ≤ 0.5
- A21U A45U — lower, 0.676
- A21U C29G G63A — lower, 0.618
- A21U U28C C29G C49G A70U — lower, ≤ 0.5
- A21U G25A — lower, 0.757
- C22A A36G A42G — lower, ≤ 0.5
- A21G G25C C27G A42C G68C — lower, ≤ 0.5
- A21U U32A A70G — lower, ≤ 0.5
- A21U A40C A42U C49U G50C C66U — lower, 0.578
- A21U U28A A40U A45U — lower, 0.878
- A21U U26A C27G C30G A36U G38C C46U C49G A65U — lower, ≤ 0.5
- C22A A70U — higher, 1.01
- C22A A70C — lower, 0.877
- A21G G23A C31U G63C U64A C66G — lower, ≤ 0.5
- A21U C33G C55U — lower, ≤ 0.5
- A21U U32G A37G A45G C55A — lower, ≤ 0.5
- A21U A40U — lower, 0.728
- A21U G41A A57C — lower, ≤ 0.5
- A21U G68C — lower, 0.687
- A21U A40C A42U A43G C49U G50C C66U — lower, ≤ 0.5
- A21G G44A A69C — lower, ≤ 0.5
- A21U A42G C55U A70C — lower, 0.603
- A21U C24G U54G C55G C62U — lower, ≤ 0.5
- C22A C55G — lower, 0.63
- C22A C55U — lower, 0.918
- C22A G63A — higher, 0.983
- A21G G50C — lower, 0.76
- A21G G50A — higher, 1.14
- C22A G51C A69U — lower, 0.74
- A21U U28G C55A G58A — lower, ≤ 0.5
- A21U U26A A37C C62G — lower, ≤ 0.5
- A21U C33G A42G G44A U64C — lower, 0.558
- A21U G23C C49U — lower, ≤ 0.5
- A21U G50A C62G — lower, 0.601
- A21U C30U — lower, 0.646
- C22A C31G G68A — lower, ≤ 0.5
- A21U U47G G67A A69G — lower, ≤ 0.5
- A21U G56A — lower, 0.646
- A21U C27G C33U C34A — lower, ≤ 0.5
- A21U A43G G44C — lower, ≤ 0.5
- A21U A36G C55A G67C — lower, ≤ 0.5
- A21U A36C G38C G58C A69C — lower, ≤ 0.5
- A21U A42G G50C U59C — lower, ≤ 0.5
- C22A C27A U59C — lower, 0.586
- A21U A36U A65G — lower, 0.589
- A21U U53A C66U — lower, ≤ 0.5
- A21G G48A — lower, 0.92
- A21G G48C — higher, 1.01
- A21U C33G A57C — lower, ≤ 0.5
- A21G G39A — lower, 0.809
- C22A C29G G44A U64G — lower, ≤ 0.5
- A21U C49U — lower, 0.781
- C22A C33A G39C — lower, ≤ 0.5
- A21G G63U — lower, 0.752
- C22A A36G G41A — lower, 0.548
- A21U C30U U32A G68C — lower, ≤ 0.5
- A21G U53A A57U A65U — lower, 0.52
- C22A C60G — lower, 0.57
- C22A C60U — lower, 0.682
- C22A U28C A42G U47A — lower, 0.64
- A21U C60U G67U — lower, ≤ 0.5
- A21U G52C — lower, ≤ 0.5
- A21U A42G C49U — lower, ≤ 0.5
- A21G G25A — higher, 1.12
- C22A U28G C31G A42U C61U — lower, ≤ 0.5
- A21U A57C G58A A70C — lower, ≤ 0.5
- A21U C31G — lower, 0.842
- A21U C27G U28C C30U U53G C61A — lower, 0.78
- C22A C29A — lower, 0.636
- C22A C29U — lower, 0.621
- A21G U35C A36U A40U C55U A57C — lower, ≤ 0.5
- A21U A36U G58A — lower, ≤ 0.5
- A21U A42U A57G — lower, 0.548
- A21U C27G C30G — lower, ≤ 0.5
- A21U C49U U54A U64C — lower, ≤ 0.5
- A21U U26G A70C — lower, 0.729
- A21U G50C C66G — lower, ≤ 0.5
- A21U A65C — lower, 0.793
- A21G G25A G48C C62A — lower, ≤ 0.5
- C22A G48A C49U G50A G51C U64A A70C — lower, 0.563
- C22A G23A A37G U54G — lower, ≤ 0.5
- A21U G25A G51A C60A — lower, ≤ 0.5
- C22A C30A — lower, 0.686
- A21G U47A G68A — lower, 0.685
- A21U C30A A70G — lower, 0.756
- A21G G67U A69C — lower, 0.528
- C22A C46G G52A — lower, ≤ 0.5
- A21U G25C A37G A43G A65G — lower, ≤ 0.5
- A21U G63A — lower, 0.856
- C22A U26C U47C — lower, 0.541
- A21G G38C — lower, 0.674
- A21G U35G A37G A42G — lower, ≤ 0.5
- A21U G41C A43C C49A C62U — lower, ≤ 0.5
- C22A C27G A43U C60A — lower, 0.557
- A21G U53A U54C C61G — lower, 0.718
- C22A G23C A42G — lower, ≤ 0.5
- A21U C24G C62G C66U — lower, ≤ 0.5
- A21G G67C — lower, 0.865
- A21G G67A — higher, 0.956
- C22A C24U G44C G48A — lower, ≤ 0.5
- A21G G25C C61G G68U — lower, ≤ 0.5
- C22A C46U — higher, 1.1
- A21G U59A A69G — lower, ≤ 0.5
- A21U C27A G50C G52C — lower, ≤ 0.5
- C22A C49A C61U — lower, ≤ 0.5
- C22A C24G A36C C66U — lower, 0.692
- A21U C22U U26C — lower, ≤ 0.5
- A21G C61U A70U — lower, 0.776
- A21U U64C — lower, 0.775
- A21U C34A G50C — lower, 0.535
- C22A C29A G44C — lower, 0.605
- A21U U35C G44A G48C C55G A69U — lower, ≤ 0.5
- A21U G23A C49A — lower, ≤ 0.5
- C22A U32A C33U G39A A43C A69C — lower, ≤ 0.5
- C22A G58A — lower, 0.866
- C22A G51C A57U — lower, 0.624
- A21G U28A A42C A57G C66A — lower, 0.6
- A21G U32C G51C C61A — lower, 0.508
- A21U C27G C33G A69U — lower, ≤ 0.5
- A21U C24A A45U — lower, ≤ 0.5
- A21U C31G U32A — lower, 0.585
- A21U C24U U26A A43U — lower, 0.668
- A21U C34G — lower, 0.597
- A21U C34A — lower, 0.573
- A21U C22U C30G U59G A65U — lower, ≤ 0.5
- A21U A36C C60G A65C — lower, 0.575
- A21G U53A U54A — lower, ≤ 0.5
- A21U C66U — lower, 0.78
- A21U A57U C60A G68C — lower, ≤ 0.5
- A21U C22G A69U — lower, 0.613
- C22A C24A U26C C60G C61U — lower, ≤ 0.5
- A21U A40G A57U C60G G68C — lower, ≤ 0.5
- C22A C49G G67A — lower, ≤ 0.5
- A21G U64A — lower, 0.877
- A21U C24U A57U A65C A69C — lower, ≤ 0.5
